Drawing on ChEMBL document CHEMBL1136545, “Novel thieno oxazine analogues as antihyperglycemic and lipid modulating agents” (2003), this text covers Activity and Reduction for ten compounds.

The source made the active and inactive calls. No cut-off for these calls is given here.

The target of experiment [1] is T1, Peroxisome proliferator-activated receptor alpha (Homo sapiens) (UniProt Q07869).
T1 sequence (whole entry): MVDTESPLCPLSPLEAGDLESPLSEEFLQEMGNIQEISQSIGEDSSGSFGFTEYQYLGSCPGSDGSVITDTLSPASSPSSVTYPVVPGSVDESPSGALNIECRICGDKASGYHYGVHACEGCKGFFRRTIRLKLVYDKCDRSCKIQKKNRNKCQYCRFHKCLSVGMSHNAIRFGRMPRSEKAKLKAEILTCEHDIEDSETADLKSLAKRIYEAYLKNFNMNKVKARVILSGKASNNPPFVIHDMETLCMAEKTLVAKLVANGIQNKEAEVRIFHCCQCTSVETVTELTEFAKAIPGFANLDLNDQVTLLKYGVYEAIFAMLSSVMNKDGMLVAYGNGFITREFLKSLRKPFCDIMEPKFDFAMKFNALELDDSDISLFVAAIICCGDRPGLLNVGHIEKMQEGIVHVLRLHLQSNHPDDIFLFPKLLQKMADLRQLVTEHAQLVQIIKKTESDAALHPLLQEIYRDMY
Nature of the experiment: Compound was tested for activation of peroxisome proliferator-activated receptor alpha activity at 50 uM concentration by transactivation assay. The gist of the method:
(§1)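 Cell-based PPAR transactivation assay, with receptor activity expressed as fold activation. Each compound was tested at a single concentration, which differed between the PPARα and PPARγ arms.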

In experiment [2] the target is T2, Peroxisome proliferator-activated receptor gamma (Homo sapiens) (UniProt P37231).
T2 sequence (whole entry): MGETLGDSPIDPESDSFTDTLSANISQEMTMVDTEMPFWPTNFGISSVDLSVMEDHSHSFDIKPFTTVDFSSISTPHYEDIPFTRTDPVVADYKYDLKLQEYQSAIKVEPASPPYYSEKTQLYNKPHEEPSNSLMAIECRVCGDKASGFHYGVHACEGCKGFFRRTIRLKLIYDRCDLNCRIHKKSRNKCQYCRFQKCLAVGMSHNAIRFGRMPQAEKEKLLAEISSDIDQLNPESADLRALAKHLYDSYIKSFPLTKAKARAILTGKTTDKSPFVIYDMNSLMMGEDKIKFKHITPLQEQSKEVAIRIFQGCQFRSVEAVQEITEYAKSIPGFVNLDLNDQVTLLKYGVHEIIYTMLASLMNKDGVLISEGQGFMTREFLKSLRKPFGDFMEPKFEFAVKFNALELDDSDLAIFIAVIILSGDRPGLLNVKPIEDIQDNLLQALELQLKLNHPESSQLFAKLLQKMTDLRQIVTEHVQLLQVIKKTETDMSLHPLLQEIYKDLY
Put plainly: Compound was tested for activation of peroxisome proliferator-activated receptor gamma activity at 1 uM concentration by transactivation assay. Put shortly:
as §1

In experiment [3] the test system is Mus musculus. Put plainly: Percentage reduction of plasma glucose (PG) in db/db mice at 3 mg/kg. The format is functional. Put shortly: (§2)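 db/db mice were dosed orally at 3 mg/kg for 6 days. Plasma glucose and triglyceride were then measured, and each value is the percentage reduction.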
For experiment [4], the system named is Mus musculus. Put plainly: Percentage reduction of triglyceride (TG) in db/db mice at 3 mg/kg. The format is functional. Put shortly:
as §2

Experiment [5] deals with Mus musculus. Nature of the experiment: Percentage reduction of plasma glucose (PG) in db/db mice at 3 mg/kg; No effect. The format is functional, organism-based. Details: dose 3 mg/kg. The gist of the method: as §2
The test system of experiment [6] is Mus musculus. Nature of the experiment: Percentage reduction of triglyceride (TG) in db/db mice at 3 mg/kg; No effect. The format is functional, organism-based. Details: dose 3 mg/kg. Put shortly: as §2

As for `O=C(O)Cc1ccc(OCCN2C(=O)COc3ccsc32)cc1`, the Activity in experiment [1] was 5; in experiment [2], 14. For the same compound, the values for the Reduction in the experiment with Mus musculus [3] and with Mus musculus [4] were 39% and 43%, respectively.
For `CCOC(Cc1ccc(OCCN2C(=O)COc3ccsc32)cc1)C(=O)O` (stereo not given), the Activity in experiment [1] came to 8; in experiment [2], 16. For the same compound, the values for the Reduction in the experiment on Mus musculus [3] and with Mus musculus [4] were 47% and 56%, respectively.
Consider `CCOC(Cc1ccc(OCCN2C(=O)COc3ccsc32)c(Br)c1)C(=O)O` (stereo not given), for which the Activity came out at 8 in experiment [1] and 1.2 in experiment [2]. The Reduction result in the experiment on Mus musculus [5] is “inactive”. In the experiment with Mus musculus [4], the Reduction is 62%.
As to `CCOC(Cc1cc(Br)c(OCCN2C(=O)COc3ccsc32)c(Br)c1)C(=O)O` (stereo not given), the Activity in experiment [1] came to 5; in experiment [2], 1.6. In addition, the Reduction entry with Mus musculus [5] was “inactive”. Moreover, in the experiment with Mus musculus [4], the Reduction was found to be 48%.
For the compound `O=C(O)Cc1ccc(OCCN2C(=O)COc3ccsc32)c(Br)c1`, the Activity was found to be 1.3 in experiment [1] and 8 in experiment [2]. Besides, the Reduction worked out at 21% in the experiment on Mus musculus [3] and 14% with Mus musculus [4].
For `CCOC(Cc1ccc(OCCN2C(=O)COc3ccsc32)c(C)c1)C(=O)O` (stereo not given), the Activity came out at 1.5 in experiment [1] and 18 in experiment [2]. Also, the Reduction in the experiment with Mus musculus [3] came to 52%; in the experiment with Mus musculus [4] it was 19%.
With `CCOC(Cc1ccc(OCCN2C(=O)COc3ccsc32)c(Cl)c1)C(=O)O` (stereo not given), the Activity is 2.5 in experiment [1] and 7 in experiment [2]. The results for the Reduction in the experiment with Mus musculus [3] and with Mus musculus [4] were 21% and 27%, respectively.
As for `CCOC(Cc1ccc(OCCN2C(=O)COc3ccsc32)c(OC)c1)C(=O)O` (stereo not given), the Activity in experiment [1] was 0.5; in experiment [2], 1.2. The Reduction result in the experiment with Mus musculus [6] and in the experiment with Mus musculus [5] was “inactive” throughout.
For the compound `O=C(O)Cc1ccc(OCCCN2C(=O)COc3ccsc32)cc1`, the results for the Activity in experiment [1] and in experiment [2] were 0.5 and 5, respectively. In addition, the Reduction entry with Mus musculus [6] is “inactive”. In the experiment on Mus musculus [3], the Reduction is 14%.
`O=C(O)Cc1cc(Br)c(OCCN2C(=O)COc3ccsc32)c(Br)c1`: the Activity in experiment [1] stood at 2; in experiment [2], 15. The Reduction with Mus musculus [3] amounted to 43%; in the experiment with Mus musculus [4], 15%.
